Screens: PubChem BioAssay, several laboratories
In the library only some 8.4% were active in any assay of this set; here they are far more common.
Ecoli tolC = growth inhibitors of E. coli tolC mutant, primary screen, strain BW25113 ΔtolC::kan, 384-well. OD615. growth inhibition, % at 10 µM (by protocol). hit rate 2.2% among 65,000. AID 573, 2007;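 active means growth inhibition at or above a cutoff equal to the mean over every tested compound plus 3 SD, cut at about 60% in these data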;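 further: growth measured after 20 h incubation at 37 °C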
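test system = E. coli BW25113 ΔtolC::kan bacteria | medium = LB with kanamycin 50 µg/mL | signal = OD at 615 nm | schedule = 37 °C, 20 h exposure | evaluation = % inhibition of E. coli growth | compound dosing = one dose of 10 µM final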
Ecoli WT expand = growth inhibitors of wild-type E. coli, primary screen, strain BW25113, expanded library, OD600 | OD600 absorbance | growth inhibition, % at 100 µM | hit rate 0.15% among 98,000;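 active means growth inhibition above about 50% at one test dose, limit read from the data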;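 further: growth measured after 20 h incubation at 37 °C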
PostGolgi ctrl = growth inhibition of yeast control strain, primary screen, counter-screen for post-Golgi transport modulator project | efflux-deficient yeast background strain, growth absorbance A615, 16 h | inhibition, % at 10 µM | hit rate 5% among 98,000 | AID 738, 2007
Cav32 inh = Cav3.2 calcium influx blockers – cell-based, Fluo-4 calcium fluorescence, FDSS, MLSMR library, primary screen; Voltage-dependent T-type calcium channel subunit alpha-1H (Homo sapiens), O95180; AID 449739, 2010; Cav3.2-expressing cells; stronger effect = lower value; hit rate 4% among 100,000; B-score at 10 µM;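 active means single-dose well whose peak fluorescence ratio is a statistical outlier from its plate by either plate-standardised score or position-corrected B-score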
PostGolgi yeast = phenotypic screen on post-Golgi transport, primary screen. post-Golgi transport phenotypic cell assay. inhibition, % at 10 µM. hit rate 0.9% among 98,000;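 further: yeast cells grown in 1536-well plates; yeast grown about 18 h at 30C before absorbance read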
The depositor's hits bear a star; / = not tested or not shown. Unless noted, no stated cut-off is given here; in the data, active means inhibition above about 30%; inactive means the rest.

SMILES	Ecoli tolC	Ecoli WT expand	PostGolgi ctrl	Cav32 inh	PostGolgi yeast
CCOC(=O)C1=C(C)NC(C)=C(C(=O)OCC)C1c1cc2ccc(C)cc2[nH]c1=O	35	-4	9	-5.1*	12
Cc1nc2ccccc2c(=O)n1NCc1cc(Br)cs1	-18	-4	23	-0.96	-3
O=C(c1cc2ccccc2c(=O)o1)N1CCc2ccccc2C1	-3	-6	12	/	-1
O=C(Nc1nccs1)C1C2/C=C\CCCCC21 (stereo not drawn)	0	0	5	0.16	16
Cc1nc(N2CCN(Cc3ccccc3)CC2)nc2c1C(=O)CC(c1ccco1)C2 (stereo not drawn)	79*	-8	-6	-0.1	-6
CCCCC(=O)Nc1ccc(C(=O)OC2CCCCC2)cc1	/	-2	8	-4*	-5
COc1ccc(C(=O)NCCCc2nc3ccccc3n2Cc2cc(C)ccc2C)cc1OC	/	/	/	-1.3	/
O=C(NCCCn1ccnc1)c1ccc2c(c1)OCCO2	-17	2	47*	-0.21	-6
CCCCCn1c(CN2CCN(c3cccc(Cl)c3)CC2)nc2c1c(=O)[nH]c(=O)n2C	14	1	45*	-1.5	2
Cc1csc(NC(=O)CCSCCc2ccccn2)n1	/	5	1	0.64	-8
c1ccc2sc(N3CN(CCN4CCOCC4)CN(c4nc5ccccc5s4)C3)nc2c1	2	-5	6	-5.7*	-12
CCOC(=O)c1cnc(-n2nc(C)cc2C)nc1NCc1ccccc1	100*	3	46*	-0.98	4
O=C(OCC#CCSc1nnc(-c2cccc3ccccc23)o1)c1cccs1	25	-28	-3	-4.7*	-7
CC(=O)OCc1c(C(F)(F)F)nn(C)c1Oc1cccc(C(F)(F)F)c1	/	6	0	-4.2*	0
O=C(N(Cc1ccccc1)c1ccccn1)C12CC3CC(CC(C3)C1)C2	/	2	22	-3.6*	7
CCc1nc(SCc2nc3ccccc3[nH]2)c2oc3ccccc3c2n1	/	-1	69*	-1.6	1
Cc1cc(C)c(S(=O)(=O)N2CCCCC2)c(C)c1N(C)S(=O)(=O)c1ccccc1	/	-5	10	-4.3*	3
Cc1nc(C(=O)NCc2ccccc2)sc1C1(C)CC(c2ccccc2)=NO1 (stereo not drawn)	/	/	/	-2.7	/
CN1CCN(Cc2cc(COCc3ccccc3)c3cccnc3c2O)CC1	5	22	29	-0.53	-12
CC1=C(OC(=O)c2ccccc2)C(C)(C)C(c2ccc(Br)cc2)OC1=O (stereo not drawn)	/	-8	13	-7.1*	-5
COc1ccc(/C=N/NC(=O)c2ccoc2C)cc1COc1c(C)cccc1C	/	-13	54*	-1.7	3
O=C(CCSc1nc(-c2ccc3c(c2)OCO3)cc(C(F)(F)F)n1)NCc1ccccc1	/	/	/	-1.1	/
Cc1ccc2c(c1)NC(=O)C(CC(=O)N(C)Cc1ccccc1)O2 (stereo not drawn)	6	4	-2	-1.4	9
COC(=O)c1ccc(CSc2nc3scc(-c4cccs4)c3c(=O)[nH]2)o1	26	-18	14	-0.69	7
COc1ccc(-c2nnc3ccc(SCC(=O)N4CCCCC4)nn23)cc1OC	-4	2	4	2.3	3
SMILES	Ecoli tolC	Ecoli WT expand	PostGolgi ctrl	Cav32 inh	PostGolgi yeast
COc1cc(C(=O)NC2CCCNC2)cc(OC)c1OC (stereo not drawn)	/	/	/	0.24	/
COc1ccc(NC(=O)CN(c2ccccc2)S(=O)(=O)N(C)C)cc1OC	-7	-1	-3	-0.47	12
CCCn1c(=O)[nH]c(=O)c2c1nc(-c1ccccc1)n2CCN1CCOCC1	/	0	-1	0.64	-17
Cc1nn(Cc2ccc(Cl)c(Cl)c2)c(C)c1NC(=O)c1noc2c1CCCCC2	-16	-8	1	-2.7	-9
S=c1[nH]nc(CSc2nc3ccccc3s2)n1Cc1ccccc1	/	-6	34*	-0.56	-7
COCc1nc2ccccc2n1Cc1ccc(Br)cc1	47	6	36*	-1.5	-3
Cn1nccc1C(=O)N1CCN(c2ccc(F)cc2)CC1	/	/	/	0.021	/
O=C1CC(SC(=NCc2ccc3c(c2)OCO3)Nc2ccccc2)C(=O)N1c1ccccc1 (stereo not drawn)	/	-5	41*	0.052	4
N[C@@H](CO)c1nnc([C@H](CC(=O)O)NC(=O)C2CCNCC2)o1	/	/	/	0.44	/
CS(=O)(=O)N(CC(=O)N1CCc2ccccc2C1)Cc1ccc(Cl)cc1	/	-4	25	-2.7	-1
CN(C1CCCCC1)S(=O)(=O)c1ccc(NC(=O)c2ccc(Br)o2)cc1	70*	-7	35*	-3	-7
CCOC(=O)c1ccccc1NC(=O)C(C)Oc1ccccc1 (stereo not drawn)	69*	13	8	-2	12
Cc1ccc(-n2nnnc2SCC(=O)Nc2ccc3c(c2)COC3=O)cc1C	3	-2	4	-0.011	-3
CC(Sc1nc(N(C)C)nc(N2CCOCC2)n1)C(=O)Nc1ccccc1 (stereo not drawn)	20	-2	-6	-0.15	-5
CCOC(=O)C1=C(CC)OC(N)=C(C#N)C1c1cccs1 (stereo not drawn)	/	-8	0	0.3	-6
O=C(CCC(=O)N(CC(=O)NC1CCCC1)Cc1ccc2c(c1)OCO2)Nc1ccccn1	0	-13	-1	0.55	-4
CCOC(=O)N1CCC(NC(=O)Cn2nc(Cc3ccncc3)c3ccccc3c2=O)CC1	-15	-2	-4	0.31	-11
COc1ccccc1-n1c(=S)sc2c(=O)n(Cc3ccco3)c(SC)nc21	23	-15	45*	-1.8	0
Cc1cccc(C)c1OCC(=O)NNC(=O)c1ccoc1C	/	1	10	0.12	-6
CCN(CC)S(=O)(=O)c1cc(NC(=O)COC(=O)CCc2nc3ccccc3s2)ccc1C	/	-6	7	-4.8*	4
Cc1ccsc1C(=O)Nc1nnc(-c2ccco2)o1	98*	85*	3	0.66	5
Cc1sc(-c2ccncc2)nc1OC(=O)c1cc(Cl)cc(Cl)c1	/	-1	32*	-0.53	-3
Oc1c(CN2CCCCC2)cc(Br)c2cccnc12	100*	100*	8	-0.09	1
Clc1cccc(CSc2nnc(-c3ccccn3)n2Cc2ccco2)c1	100*	-6	20	-7.6*	0
CCOc1cc(/C=N/NC(N)=S)cc(Br)c1OCc1ccccc1C	/	-6	67*	-0.018	3
SMILES	Ecoli tolC	Ecoli WT expand	PostGolgi ctrl	Cav32 inh	PostGolgi yeast
COc1ccc2[nH]c(=O)c(CN(Cc3cccs3)Cc3nnnn3C(C)(C)C)cc2c1	24	-5	19	-3	5
CCOC(=O)c1sc2ncnc(N3CCN(C(=O)OCC)CC3)c2c1C	4	8	36*	-1.2	3
CN(C1CCCCC1)S(=O)(=O)c1ccc(-n2cnnn2)cc1	-22	-7	4	0.45	2
O=C(CNC(=O)Cn1ccc2ccccc2c1=O)NCCCN1CCCCCC1	4	5	12	-0.088	-4
COc1cc(-c2nn3c(-c4ccccc4)nnc3s2)cc(OC)c1OC	-8	-11	33*	1.8	-4
Cn1cccc1Cc1nnc(SCC(=O)NCC2CCCO2)n1-c1ccc(F)cc1 (stereo not drawn)	-5	3	-1	1.5	5
Nc1ccccc1CNc1nc(NCCO)nc2c1ncn2CCN1CCOCC1	/	/	/	0.5	/
